Calls of active or inactive are those of the source. The calls are words filed in the database; no cut-off is given here.
B1: Ribokinase (Escherichia coli K-12), P0A9J6 (protein)
chain: MQNAGSLVVLGSINADHILNLQSFPTPGETVTGNHYQVAFGGKGANQAVAAGRSGANIAFIACTGDDSIGESVRQQLATDNIDITPVSVIKGESTGVALIFVNGEGENVIGIHAGANAALSPALVEAQRERIANASALLMQLESPLESVMAAAKIAHQNKTIVALNPAPARELPDELLALVDIITPNETEAEKLTGIRVENDEDAAKAAQVLHEKGIRTVLITLGSRGVWASVNGEGQRVPGFRVQAVDTIAAGDTFNGALITALLEEKPLPEAIRFAHAAAAIAVTRKGAQPSVPWREEIDAFLDRQR

How the values were obtained:
[1] = Inhibition of Escherichia coli O18:K1 C7 HldE by luminescent assay
Method in brief: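 His-tagged E. coli O18:K1 C7 HldE (3 nM) pre-incubated 30 min at room temperature with inhibitor (≤5% DMSO). Then H-7-P 0.2 uM and ATP 0.2 uM added for 40 min in pH 7.5 Hepes, 1 mM MnCl2, 25 mM KCl, 0.012% Triton X-100, 1 mM DTT. ATP depletion read by luciferase luminescence; IC50 from 6–10 concentrations, means of three experiments.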

Ribokinase = biological target: T1, Ribokinase (Escherichia coli K-12, UniProt P0A9J6); assay: Inhibition of Escherichia coli K12 MG1655 ribokinase by luminescent assay
T1 sequence (P0A9J6 whole entry): B1 chain
Method in brief: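 His-tagged E. coli K12 MG1655 ribokinase (0.6 nM) in pH 7.5 Hepes buffer with 1 mM MnCl2, 25 mM KCl, 0.012% Triton X-100, 1 mM DTT. Inhibitor pre-incubated 30 min at room temperature, then D-ribose 3 uM and ATP 3 uM added for 40 min. Remaining ATP detected by luciferase/luciferin luminescence; IC50 fitted from 6–10 concentrations.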

[2] = Inhibition of Neisseria meningitidis 2C43 HldA by luminescent assay
Method in brief: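 His-tagged N. meningitidis 2C43 HldA (20 nM) pre-incubated 30 min at room temperature with inhibitor, then H-7-P 0.2 uM and ATP 0.2 uM added for 40 min. Buffer pH 7.5 Hepes, 1 mM MnCl2, 25 mM KCl, 0.012% Triton X-100, 1 mM DTT. Residual ATP measured by luciferase/luciferin luminescence; IC50 fitted from 6–10 concentrations.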

Escherichia coli [3] = assay: Activity of Escherichia coli O18:K1 C7 HldE in presence of 0.2 uM D-glycero-D-manno-heptose-7-phosphate
Method in brief: (§1)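 His-tagged HldE, Ni-NTA purified, steady-state kinetics with ATP varied at fixed H-7-P. Conditions are pH 7.5 with 1 mM MnCl2, 25 mM KCl and 5% DMSO in Hepes/Triton X-100/DTT buffer. ADP is detected by a pyruvate kinase/lactate dehydrogenase coupled system, reading NADH fluorescence kinetically (ex 360, em 520 nm). Values ± SD.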

Escherichia coli [4] = assay: Activity of Escherichia coli O18:K1 C7 HldE in presence of 1.8 uM D-glycero-D-manno-heptose-7-phosphate; method in brief: as §1
Neisseria meningitidis = assay: Activity of Neisseria meningitidis 2C43 HldA in presence of 0.2 uM D-glycero-D-manno-heptose-7-phosphate
Method in brief: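 His-tagged HldA, Ni-NTA purified, at 20 nM with 0.2 µM H-7-P and ATP. Buffer is 50 mM Hepes pH 7.5, 1 mM MnCl2, 25 mM KCl, 0.012% Triton X-100 and 1 mM DTT. Reaction runs 40 min at room temperature. ATP depletion is read by luciferase/D-luciferin luminescence.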

Escherichia coli [5] = assay: Inhibition of Escherichia coli O18:K1 C7 HldE in presence of Triton-X100 by luminescent assay
Escherichia coli [6] = assay: Inhibition of Escherichia coli O18:K1 C7 HldE in presence of D-glycero-D-manno-heptose-7-phosphate by luminescent assay
[7] = Inhibition of Escherichia coli O18:K1 C7 HldE by fluorescent assay
Method in brief: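 Coupled fluorescent HldE-kinase assay: His-tagged E. coli O18:K1 C7 HldE (66 pM), 30 min inhibitor pre-incubation at room temperature, then H-7-P 1 uM, ATP 50 uM with PK/PEP/LDH/NADH. pH 7.5 Hepes, 1 mM MnCl2, 25 mM KCl, 0.012% Triton X-100, 1 mM DTT. NADH fluorescence read kinetically; Ki derived, substrate levels varied for competition.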

Escherichia coli [8] = assay: Activity of Escherichia coli O18:K1 C7 HldE in presence of 0.3 uM ATP
Method in brief: (§2)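 His-tagged E. coli O18:K1 C7 HldE kinase steady-state kinetics, pH 7.5 with 1 mM MnCl2, 25 mM KCl, 5% DMSO. H-7-P Km measured at fixed ATP 50 uM or 0.3 uM; ADP formation followed by PK/LDH-coupled NADH fluorescence (ex 360, em 520 nm), read kinetically; values ± SD.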

Escherichia coli [9] = assay: Activity of Escherichia coli O18:K1 C7 HldE in presence of 50 uM ATP; method in brief: as §2
[10] = compound: Nc1ncnc2c1ncn2[C@@H]1O[C@H](COP(=O)(O)OP(=O)(O)OP(=O)(O)O)[C@@H](O)[C@H]1O; assay: Activity of Escherichia coli K12 MG1655 ribokinase in presence of 3 uM D-ribose; conditions: Escherichia coli K-12
Method in brief: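 His-tagged ribokinase, Ni-NTA purified, at 0.6 nM with 3 µM D-ribose and ATP. Buffer is 50 mM Hepes pH 7.5, 1 mM MnCl2, 25 mM KCl, 0.012% Triton X-100 and 1 mM DTT. Reaction runs 40 min at room temperature. ATP depletion is read by luciferase/D-luciferin luminescence. Values ± SD.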

Molecule	IC50 [1] [µM]	further results
COc1cccc(-c2nc(C(=O)N(CC(=O)O)Cc3ccc4ccccc4n3)c(C)o2)c1	12	
Cc1oc(-c2ccccc2)nc1C(=O)N(CC(=O)O)Cc1cccnc1	> 300	
Cc1nc(-c2ccc3ccccc3c2)sc1C(=O)N(CC(=O)O)Cc1nc2ccccc2s1	0.48	IC50 (Ribokinase): > 33 µM; IC50 [2]: 12 µM
Nc1ncnc2c1ncn2[C@@H]1O[C@H](COP(=O)(O)OP(=O)(O)OP(=O)(O)O)[C@@H](O)[C@H]1O		Km (Escherichia coli [3]): > 0.8 µM; Km (Escherichia coli [4]): 147 µM; Km (Neisseria meningitidis): > 0.4 µM
Cc1nc(-c2ccccc2)sc1C(=O)N(CC(=O)O)Cc1ccccn1	52	
Cc1oc(-c2ccccc2)cc1C(=O)N(CC(=O)O)Cc1ccccn1	42	
Cc1oc(-c2cccc(Br)c2)nc1C(=O)N(CC(=O)O)Cc1ccccn1	10	
COc1cc(-c2nc(C)c(C(=O)N(CC(=O)O)Cc3nc4ccccc4s3)s2)ccc1N	0.26	
CC(=O)Nc1cccc(-c2nc(C(=O)N(CC(=O)O)Cc3ccccn3)c(C)o2)c1	28	
Cc1oc(-c2ccc(Br)cc2)nc1C(=O)N(CC(=O)O)Cc1ccccn1	27	
Cc1onc(-c2ccccc2)c1C(=O)N(CC(=O)O)Cc1ccccn1	> 300	
Cc1nc(-c2ccccc2)oc1C(=O)N(CC(=O)O)Cc1ccccn1	69	Activity (Escherichia coli [5]): Active; Activity (Escherichia coli [6]): Active; Ki [7]: 38 µM
Cc1oc(-c2cccc([N+](=O)[O-])c2)nc1C(=O)N(CC(=O)O)Cc1ccccn1	5.8	IC50 (Ribokinase): > 300 µM; IC50 [2]: > 300 µM
Cc1nc(-c2ccc3[nH]ccc3c2)sc1C(=O)N(CC(=O)O)Cc1nc2ccccc2s1	0.33	IC50 (Ribokinase): > 100 µM; IC50 [2]: 8.5 µM
Cc1oc(-c2ccccc2N)nc1C(=O)N(CC(=O)O)Cc1ccccn1	31	
Cc1oc(-c2ccccc2)nc1C(=O)N(CC(=O)O)Cc1ccncc1	> 300	
Cc1oc(-c2ccc(N)cc2)nc1C(=O)N(CC(=O)O)Cc1ccccn1	22	
Cc1oc(-c2cccc(N)c2)nc1C(=O)N(CC(=O)O)Cc1ccccn1	153	
Cc1oc(-c2ccccc2[N+](=O)[O-])nc1C(=O)N(CC(=O)O)Cc1ccccn1	141	
Cc1nc(-c2ccccc2)oc1C(=O)N(CC(=O)O)Cc1ccccc1N	> 300	
Cn1nc(-c2ccccc2)cc1C(=O)N(CC(=O)O)Cc1ccccn1	57	
Cc1oc(-c2ccccc2)nc1C(=O)N(CC(=O)O)Cc1ccco1	> 300	
COc1cccc(-c2nc(C)c(C(=O)N(CC(=O)O)Cc3nc4ccccc4s3)o2)c1	0.27	IC50 (Ribokinase): > 300 µM; IC50 [2]: 6 µM

Molecule	IC50 [1] [µM]	further results
O=C(O)CN(Cc1ccccn1)C(=O)c1ccc(-c2ccccc2)cc1	> 300	
O=C(O)CN(Cc1ccccn1)C(=O)c1ccc(-c2ccccc2)o1	100	
O=P(O)(O)OC[C@@H](O)[C@H]1OC(O)[C@@H](O)[C@@H](O)[C@@H]1O (stereo partly drawn)		Km (Escherichia coli [8]): 0.23 µM; Km (Escherichia coli [9]): 0.6 µM
Cc1nc(-c2cccc(S(C)(=O)=O)c2)sc1C(=O)N(CC(=O)O)Cc1nc2ccccc2s1	75	
Cc1oc(-c2ccccc2)nc1C(=O)N(CC(=O)O)Cc1nccs1	110	
Cc1oc(-c2cccc(NC(=O)C3CC3)c2)nc1C(=O)N(CC(=O)O)Cc1ccccn1	14	
COc1ccc(-c2nc(C(=O)N(CC(=O)O)Cc3ccccn3)c(C)o2)cc1	75	
Cc1nc(-c2ccc(N)c([N+](=O)[O-])c2)sc1C(=O)N(CC(=O)O)Cc1ccccn1	13	
COc1cccc(-c2nc(C)c(C(=O)N(CC(=O)O)Cc3nc4ccccc4s3)s2)c1	0.42	
Cc1oc(-c2ccccc2)nc1C(=O)N(CC(=O)O)Cc1ccccc1	> 300	
COc1cccc(-c2nc(C(=O)N(CC(=O)O)Cc3ccccn3)c(C)o2)c1	15	IC50 (Ribokinase): > 300 µM; IC50 [2]: > 300 µM
CC(=O)c1cccc(-c2nc(C)c(C(=O)N(CC(=O)O)Cc3ccccn3)s2)c1	216	
Cc1oc(-c2ccccc2Br)nc1C(=O)N(CC(=O)O)Cc1ccccn1	44	
Cc1oc(-c2cccc(N3CCOCC3)c2)nc1C(=O)N(CC(=O)O)Cc1ccccn1	70	
COc1cccc(-c2nc(C)c(C(=O)N(CC(=O)O)Cc3ccccn3)o2)c1	17	
Cc1oc(-c2ccccc2)nc1C(=O)N(CC(=O)O)Cc1ccccn1	51	
Cc1nc(-c2cccc([N+](=O)[O-])c2)sc1C(=O)N(CC(=O)O)Cc1nc2ccccc2s1	0.5	IC50 (Ribokinase): > 300 µM; IC50 [2]: 75 µM
Cc1oc(-c2ccc(C(F)(F)F)cc2)nc1C(=O)N(CC(=O)O)Cc1ccccn1	142	
Cc1oc(-c2cccc(C(F)(F)F)c2)nc1C(=O)N(CC(=O)O)Cc1ccccn1	35	
Cc1oc(-c2cccc(-c3ccn[nH]3)c2)nc1C(=O)N(CC(=O)O)Cc1nc2ccccc2s1	0.11	
Cc1oc(-c2ccc([N+](=O)[O-])cc2)nc1C(=O)N(CC(=O)O)Cc1ccccn1	151	
B1		Km [10]: 18 µM

Reference: ChEMBL document CHEMBL1143345, “Towards Gram-negative antivirulence drugs: new inhibitors of HldE kinase” (Bioorg Med Chem, 2009)
